Data set [1] can be described thus: Selectivity index, ratio of Ki for RARalpha/RXRalpha (unknown origin) to Ki for RARgamma/RXRalpha (unknown origin) expressed in baculovirus expression system. Set-up: species or system Homo sapiens.
Data set [2] deals with T1, Retinoic acid receptor RXR-alpha/Retinoic acid receptor beta (Homo sapiens, UniProt P10826).
T1 sequence (P10826 whole entry): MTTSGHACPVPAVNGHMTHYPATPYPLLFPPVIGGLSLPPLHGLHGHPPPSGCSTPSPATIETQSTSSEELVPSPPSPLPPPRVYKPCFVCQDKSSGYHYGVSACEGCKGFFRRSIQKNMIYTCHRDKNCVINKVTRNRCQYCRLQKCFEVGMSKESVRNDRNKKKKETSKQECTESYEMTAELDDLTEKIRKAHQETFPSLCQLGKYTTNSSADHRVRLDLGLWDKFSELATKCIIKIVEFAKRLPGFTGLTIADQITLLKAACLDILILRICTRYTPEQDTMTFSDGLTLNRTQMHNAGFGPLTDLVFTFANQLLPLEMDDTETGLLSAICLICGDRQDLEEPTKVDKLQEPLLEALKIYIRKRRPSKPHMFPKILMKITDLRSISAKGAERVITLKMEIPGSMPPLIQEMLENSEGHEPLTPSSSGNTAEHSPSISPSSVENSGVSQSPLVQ
T1 sequence (P19793 whole entry): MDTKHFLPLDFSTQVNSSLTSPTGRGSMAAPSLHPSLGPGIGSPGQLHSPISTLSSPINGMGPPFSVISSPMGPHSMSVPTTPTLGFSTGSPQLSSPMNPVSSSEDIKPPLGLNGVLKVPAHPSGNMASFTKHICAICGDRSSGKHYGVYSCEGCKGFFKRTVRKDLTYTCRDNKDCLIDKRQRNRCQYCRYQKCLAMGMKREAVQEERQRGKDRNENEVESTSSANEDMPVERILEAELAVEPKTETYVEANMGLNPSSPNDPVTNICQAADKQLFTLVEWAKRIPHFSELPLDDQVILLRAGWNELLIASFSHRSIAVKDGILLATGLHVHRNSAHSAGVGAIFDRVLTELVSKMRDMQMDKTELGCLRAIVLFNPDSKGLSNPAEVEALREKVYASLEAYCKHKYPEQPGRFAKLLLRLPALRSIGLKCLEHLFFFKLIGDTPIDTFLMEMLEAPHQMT
Put plainly: Displacement of [3H]-TTNPB from RARbeta/RXRalpha (unknown origin) expressed in baculovirus expression system by scintillation proximity assay. A general note: In a radioligand displacement assay an active substance lowers the binding of a labelled ligand.

Data set [3] concerns the target T2, Retinoic acid receptor gamma (Homo sapiens) (UniProt P13631).
T2 sequence (whole entry): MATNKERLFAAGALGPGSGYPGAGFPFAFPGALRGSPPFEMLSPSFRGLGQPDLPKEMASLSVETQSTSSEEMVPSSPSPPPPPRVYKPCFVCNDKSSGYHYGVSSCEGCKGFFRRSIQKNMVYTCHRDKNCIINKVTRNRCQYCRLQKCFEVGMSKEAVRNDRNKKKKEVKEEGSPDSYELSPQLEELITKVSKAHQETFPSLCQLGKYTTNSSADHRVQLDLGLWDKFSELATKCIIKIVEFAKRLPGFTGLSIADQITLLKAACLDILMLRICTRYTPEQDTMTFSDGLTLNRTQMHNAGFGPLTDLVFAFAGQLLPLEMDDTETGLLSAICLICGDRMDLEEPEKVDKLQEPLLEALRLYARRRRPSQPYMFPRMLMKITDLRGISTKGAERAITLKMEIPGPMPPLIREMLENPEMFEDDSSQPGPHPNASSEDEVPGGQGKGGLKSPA
As to the kind of experiment: Antagonist activity at RARgamma-LBD (unknown origin) expressed in HEK-293 cells assessed as inhibition of ATRA induced Gal4/luciferase gene expression after 24 hrs relative to ATRA. It is filed as cell-based. To be noted: HEK293.

For data set [4], the target named is T3, Retinoic acid receptor alpha/Retinoid X receptor alpha (Homo sapiens, UniProt P10276).
T3 sequence (P10276 whole entry): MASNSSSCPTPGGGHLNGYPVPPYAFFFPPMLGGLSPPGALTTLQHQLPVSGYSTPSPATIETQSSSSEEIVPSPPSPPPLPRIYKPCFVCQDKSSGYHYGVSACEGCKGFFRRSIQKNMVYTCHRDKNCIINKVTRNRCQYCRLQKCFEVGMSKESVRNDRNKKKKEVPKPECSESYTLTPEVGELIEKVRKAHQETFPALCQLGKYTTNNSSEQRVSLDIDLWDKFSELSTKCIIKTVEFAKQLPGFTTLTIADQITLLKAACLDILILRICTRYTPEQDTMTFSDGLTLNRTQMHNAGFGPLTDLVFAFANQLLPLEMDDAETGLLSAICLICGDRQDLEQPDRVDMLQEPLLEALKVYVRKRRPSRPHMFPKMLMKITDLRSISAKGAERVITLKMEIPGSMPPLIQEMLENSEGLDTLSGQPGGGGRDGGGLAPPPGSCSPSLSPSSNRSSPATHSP
T3 sequence (P19793 whole entry): T1 sequence (P19793 whole entry)
Put plainly: Displacement of [3H]-TTNPB from RARalpha/RXRalpha (unknown origin) expressed in baculovirus expression system by scintillation proximity assay.

For the next data set, the species on record is Homo sapiens. As to the kind of experiment: Selectivity index, ratio of Ki for RARbeta/RXRalpha (unknown origin) to Ki for RARgamma/RXRalpha (unknown origin) expressed in baculovirus expression system.
In data set [5] the target is T2, Retinoic acid receptor gamma (Homo sapiens). Put plainly: Antagonist activity at RARgamma-LBD (unknown origin) expressed in HEK-293 cells assessed as inhibition of ATRA induced Gal4/luciferase gene expression after 24 hrs. To be noted: HEK293. It is filed as cell-based.
Data set [6] addresses T4, Retinoic acid receptor RXR-alpha/gamma (Homo sapiens, UniProt P13631+P19793).
T4 sequence (P13631 whole entry): T2 sequence (whole entry)
T4 sequence (P19793 whole entry): T1 sequence (P19793 whole entry)
Put plainly: Displacement of [3H]-TTNPB from RARgamma/RXRalpha (unknown origin) expressed in baculovirus expression system by scintillation proximity assay.

Data set [7] is described as follows: Oral bioavailability in rat at 10 mg/kg measured up to 14 days. Type of data set: ADME, organism-based. To be noted: in vivo.
A short description of data set [8]: Solubility of the compound in simulated intestinal fluid. Type of data set: ADME.
Data set [9] is described as follows: AUC in rat at 10 mg/kg, po administered for 14 days. It is filed as ADME, organism-based. To be noted: in vivo.
Data set [10] can be described thus: AUC in rat at 0.72 mg/kg, po administered for 14 days. To be noted: in vivo. It is filed as ADME, organism-based.
Data set [11] deals with T5, Retinoic acid receptor alpha (Homo sapiens, UniProt P10276).
T5 sequence (P10276 whole entry): T3 sequence (P10276 whole entry)
Put plainly: Antagonist activity at RARalpha-LBD (unknown origin) expressed in HEK-293 cells assessed as inhibition of ATRA induced Gal4/luciferase gene expression after 24 hrs. Type of data set: cell-based, HEK293.

The target in data set [12] is T6, Retinoic acid receptor beta (Homo sapiens) (UniProt P10826).
T6 sequence (whole entry): T1 sequence (P10826 whole entry)
Put plainly: Antagonist activity at RARbeta-LBD (unknown origin) expressed in HEK-293 cells assessed as inhibition of ATRA induced Gal4/luciferase gene expression after 24 hrs. To be noted: HEK293. It is filed as cell-based.

Data set [13] concerns Rattus norvegicus. Put plainly: Analgesic activity in MIA-induced osteoarthritis-like joint pain rat model assessed as reduction in differential weight bearing between contralateral and ipsilateral limbs administered on day 9 post MIA challenge as single oral dose. It is filed as functional. To be noted: 216 h. The essentials: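 Rats received a single intraarticular injection of mono-iodoacetate into one hind limb joint. Joint pain read as differential weight bearing between contralateral and ipsilateral limbs. Compound given as a single oral dose on the day of testing. ED50 derived from the dose-response.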

The test system of data set [14] is Rattus norvegicus. Put plainly: Toxicity in rat assessed as testicular degeneration at 30 mg/kg, po administered for 14 days. It is filed as organism-based. To be noted: in vivo, 336 h.
Data set [15] is described as follows: AUC in rat at 30 mg/kg, po administered for 14 days. It is filed as ADME, organism-based. To be noted: in vivo.
In data set [16] the test system is Rattus norvegicus. As to the kind of experiment: Toxicity in rat assessed as testicular degeneration at 10 mg/kg, po administered for 14 days. Type of data set: organism-based. To be noted: in vivo, 336 h.

As to `CC(C)(C)c1cc(-c2cc(-c3ccc(C(=O)O)cc3)nn2-c2ccc(C(=O)N3CCOCC3)cc2)cc(C(C)(C)C)c1`, the results for the “Ratio Ki” value (in data set [1]; in the data set listed under Homo sapiens) were greater than 752 and greater than 1320, respectively. In addition, the results for the Ki in data set [2], in data set [4] and in [6] were greater than 2980 nM, greater than 1700 nM and 2.3 nM, respectively. Further, the Imax in data set [3] was greater than 100%. Moreover, the Kb (commonly the affinity of an antagonist, worked out from how it opposes an agonist) in [5] came out at 7.2 nM.

Consider `CN1CCN(C(=O)c2ccc(-n3nc(-c4ccc(C(=O)O)cc4)cc3-c3cc(C(C)(C)C)cc(C(C)(C)C)c3)cc2)CC1`, for which the bioavailability – broadly, the share of a dose that reaches the circulation, judged against a reference dose that is usually intravenous – in data set [7] turned out to be 26%. In addition, the solubility (usually the concentration that dissolves in the medium under given conditions) in data set [8] (simulated intestinal fluid, read-out: solubility) is greater than 1000 µg/mL. The AUC (usually concentration integrated over time) at 336 h in [9] was 9100 ng·h/mL; in [10], 154 ng·h/mL; in data set [15], 36800 ng·h/mL. The “Ratio Ki” value in data set [1] was greater than 1560; in the data set filed under Homo sapiens it was greater than 2730. Moreover, the Kb is greater than 4440 nM in [11], 1510 nM in data set [12] and 7.1 nM in [5]. Also, the Ki (in general, a measure of affinity in units of concentration, obtained from inhibition or displacement) was greater than 2980 nM in data set [2], greater than 1700 nM in data set [4] and 1.1 nM in data set [6]. Also, in the data set on Rattus norvegicus [13], the ED50 – broadly, the midpoint of the dose-response relation – turned out to be 0.724 mg/kg. The Activity entry in the data set on Rattus norvegicus [14] is reported as “Toxic”; in the data set on Rattus norvegicus [16] it was “Non-toxic”. Besides, the Imax in data set [3] is greater than 100%.

On to `Cc1cc(-c2cc(-c3ccc(C(=O)O)cc3)nn2-c2ccc(S(C)(=O)=O)cc2)cc(C(C)(C)C)c1`, for which, in [1], the “Ratio Ki” value worked out at 5.6. Further, the values for the Ki in [2], in data set [4] and in data set [6] were 10 nM, 6.2 nM and 1.1 nM, respectively.

As for `CN(C)S(=O)(=O)c1ccc(-n2nc(-c3ccc(C(=O)O)cc3)cc2-c2cc(C(C)(C)C)cc(C(C)(C)C)c2)cc1`, the “Ratio Ki” value in data set [1] is greater than 414; in the data set listed under Homo sapiens, greater than 725. Moreover, the inhibitory constant (Ki) is greater than 2980 nM in data set [2], greater than 1700 nM in data set [4] and 4.1 nM in data set [6]. In addition, the Imax in data set [3] is greater than 100%. Further, the Kb in [5] was 11.1 nM.

On to `CC1(C)CC=C(c2ccccc2)c2cc(/C=C/c3ccc(C(=O)O)cc3)ccc21`, for which the Imax in [3] was greater than 100%. Further, the Ki in [4] was found to be 7.7 nM; in data set [6], 17.3 nM. Besides, the Kb in data set [5] was found to be 18.5 nM.

Take `CC(C)(C)c1cccc(-c2cc(-c3ccc(C(=O)O)cc3)nn2-c2ccc(S(C)(=O)=O)cc2)c1`: the “Ratio Ki” value in data set [1] is recorded as 1.6. The Ki in [2] turned out to be 4.3 nM; in [4], 1.8 nM; in data set [6] it was 1.1 nM.

Regarding `CC(C)(C)c1cc(-c2cc(-c3ccc(C(=O)O)cc3)nn2-c2ccc(C(N)=O)cc2)cc(C(C)(C)C)c1`, the entries for the “Ratio Ki” value (in data set [1]; in the data set filed under Homo sapiens) were greater than 1259 and greater than 2210, respectively. Besides, the values for the Ki in data set [2], in data set [4] and in data set [6] were greater than 2980 nM, greater than 1700 nM and 1.4 nM, respectively. The Imax in [3] was 79%. Also, the Kb in [5] was 14.7 nM.

In data set [8] (simulated gi fluid), `CC(C)(C)c1cc(-c2cc(-c3ccc(C(=O)O)cc3)nn2-c2ccc(S(C)(=O)=O)cc2)cc(C(C)(C)C)c1` had a solubility of less than 0.1 µg/mL. In addition, the “Ratio Ki” value amounted to 106 in data set [1] and 228 in the data set listed under Homo sapiens. The Ki in [2] amounted to 995 nM; in [4], 461 nM; in data set [6], 4.4 nM. In addition, in data set [3], the Imax is greater than 100%. Also, in data set [5], the Kb was 13.5 nM.

For `CC1(C)CCC(C)(C)c2cc(-c3cc(-c4ccc(C(=O)O)cc4)nn3-c3ccc(S(C)(=O)=O)cc3)ccc21`, the “Ratio Ki” value (in [1]; in the data set listed under Homo sapiens) was 10 each time. Besides, the Ki in data set [2] is 5.2 nM; in data set [4], 2.8 nM; in data set [6], 0.27 nM. Also, the Imax in data set [3] is greater than 100%. In addition, in data set [5], the Kb turned out to be 2.2 nM.

Turning to `CC(C)c1cc(-c2cc(-c3ccc(C(=O)O)cc3)nn2-c2ccc(S(C)(=O)=O)cc2)cc(C(C)(C)C)c1`, in [1], the “Ratio Ki” value is listed as 54. The Ki was determined as 131 nM in [2], 87 nM in data set [4] and 1.6 nM in data set [6].

For the compound `CN(C)C(=O)c1ccc(-n2nc(-c3ccc(C(=O)O)cc3)cc2-c2cc(C(C)(C)C)cc(C(C)(C)C)c2)cc1`, the “Ratio Ki” value was greater than 766 in [1] and greater than 1340 in the data set listed under Homo sapiens. Also, the Ki in data set [2] is greater than 2980 nM; in [4] it was greater than 1700 nM; in [6], 2.2 nM. Besides, in data set [3], the Imax was greater than 100%. Further, the Kb in [5] amounted to 21.3 nM.
